Screening data (PubChem)
Most compounds without a hit are left out; they make up all but 2.8% or so of the library.
ARFGAP1 inhibitor – inhibitors of rat ARFGAP1 GAP activity, primary screen, biochemical, fluorescence polarization, GDP tracer | ADP-ribosylation factor GTPase-activating protein 1 (Rattus norvegicus), Q62848 | Arfgap1-stimulated ARF1 GTP hydrolysis, GDP FP detection | inhibition, % at 16.5 µM | actives 0.26% (n = 360,000);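 active = inhibition above a per-plate limit, mean inhibition of low control wells plus 3 SD, cut at about 25% in these data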;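 note: 0% = DMSO wells with enzyme and 100% = wells lacking Arfgap1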
Target sequence (Q62848 1-136 limits assumed): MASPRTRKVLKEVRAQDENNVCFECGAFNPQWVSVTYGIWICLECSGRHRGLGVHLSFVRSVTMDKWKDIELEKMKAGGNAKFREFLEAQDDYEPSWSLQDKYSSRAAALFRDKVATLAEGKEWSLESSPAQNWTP
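Replicates: Single well per compound | Assay system: Truncated rat Arfgap1 GAP domain | Control set: No-Arfgap1 wells (100%) versus DMSO full-reaction wells (0%) | Times: Enzyme reaction 120 min at 25 °C after 20 min preincubation | Reagent: Human ARF1(Δ1-17)-GTP substrate | Measured by: Tracer-displacement fluorescence polarization with EDTA stop, 620/688 nm | Measure: Percent inhibition of Arfgap1-stimulated GTP hydrolysis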
pPAFAH inh – pPAFAH enzyme inhibitors, primary screen, biochemical, fluorescence polarization, human; Platelet-activating factor acetylhydrolase (Homo sapiens), Q13093; recombinant pPAFAH, FP-rhodamine probe fluorescence polarization; inhibition, % at 3.39 µM; actives 1.5% (n = 330,000); AID 463082, 2010;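 active = inhibition above the mean inhibition across the screen plus 3 SD, cut at about 25% in these data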;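 note: inhibitors block binding of the rhodamine activity-based probe so polarization drops; 0% = enzyme with DMSO and 100% = wells lacking pPAFAH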
PAFAH1B2 FP inh – PAFAH1B2 enzyme inhibitors, primary screen, biochemical, fluorescence polarization, human; recombinant PAFAH1B2, FP-rhodamine activity probe; inhibition, % at 3.39 µM; actives 1.2% (n = 340,000);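 active = inhibition above the mean of all tested compounds plus 3 SD, cut at about 24% in these data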;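 note: 0% = enzyme with DMSO and 100% = wells lacking PAFAH1B2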
Target sequence (P68402 whole entry, looked up): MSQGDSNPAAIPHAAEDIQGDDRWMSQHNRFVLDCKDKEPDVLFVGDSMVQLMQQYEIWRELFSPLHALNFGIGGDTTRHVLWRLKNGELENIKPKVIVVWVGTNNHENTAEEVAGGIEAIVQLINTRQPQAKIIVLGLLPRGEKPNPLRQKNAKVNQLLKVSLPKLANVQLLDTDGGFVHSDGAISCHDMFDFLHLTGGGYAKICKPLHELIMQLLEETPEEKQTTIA
PAFAH2 FP inh – PAFAH2 enzyme inhibitors, primary screen, biochemical, fluorescence polarization, human. recombinant PAFAH2, FP-rhodamine activity probe. inhibition, % at 3.39 µM. actives 0.99% (n = 340,000). Platelet-activating factor acetylhydrolase 2, cytoplasmic (Homo sapiens), Q99487;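 active = inhibition above the mean over all tested compounds plus 3 SD, cut at about 30% in these data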;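 note: inhibitors block probe labeling of enzyme so polarization drops; 0% = enzyme with DMSO and 100% = wells lacking PAFAH2 protein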
PAFAH1B3 inh – PAFAH1B3 enzyme inhibitors, primary screen, biochemical, fluorescence polarization, human. recombinant PAFAH1B3, FP-rhodamine probe. actives 0.28% (n = 340,000). Platelet-activating factor acetylhydrolase IB subunit alpha1 (Homo sapiens), Q15102. inhibition, % at 3.39 µM;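 active = inhibition above the screen-wide average of all tested compounds plus 3 SD, cut at about 25% in these data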;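 note: 0% = enzyme with DMSO only and 100% = wells lacking PAFAH1B3 protein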
ASAP1 inh – inhibitors of human ASAP1 ArfGAP activity, primary screen, biochemical, fluorescence polarization. ASAP1-stimulated ARF1 GTP hydrolysis, GDP FP detection. actives 0.19% (n = 360,000). Arf-GAP with SH3 domain, ANK repeat and PH domain-containing protein 1 (Homo sapiens), …. inhibition, % at 16.5 µM; in the data active = inhibition above about 25%;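 note: 0% = vehicle with enzyme and substrate and 100% = no enzyme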
An asterisk follows results filed as active; . = not tested or not shown.

SMILES	ARFGAP1 inhibitor	pPAFAH inh	PAFAH1B2 FP inh	PAFAH2 FP inh	PAFAH1B3 inh	ASAP1 inh
CCOc1cc(C=O)ccc1OCCSc1ccc(C)cc1	1	16	30*	-4	4	7
S=C(NCCCN1CCOCC1)Nc1ccc(Nc2ccccc2)cc1	1	3	3	7	4	4
O=C(O)c1cccc(CSc2nc(-c3ccccc3)cc(C(F)(F)F)n2)c1	-11	26*	2	-11	7	-10
CCOc1ccc(-n2cc(-c3ccccc3)c3c(=S)nc[nH]c32)cc1	-11	28*	3	3	3	-14
O=C(/C=C/c1ccc(O)c(O)c1)OCCc1ccccc1	1	11	34*	-4	11	7
O=C(NNC(=O)c1ccccc1F)c1cccc(-n2cccc2)c1	-2	26*	2	13	0	-8
O=C(c1ccc(CS(=O)Cc2ccc(Cl)cc2)o1)N1CCN(c2cccc(Cl)c2)CC1 (stereo unspecified)	-4	26*	4	6	-4	1
COc1ccccc1NS(=O)(=O)c1cccc(C(=O)NCC2(N(C)C)CCCCC2)c1	0	-1	5	1	2	-4
N/C(=N\OC(=O)Cc1ccccc1[N+](=O)[O-])c1cccc(Br)c1	3	12	5	2	6	5
O=C1NC(=NCc2ccccc2)S/C1=C/c1ccc(O)cc1	7	29*	5	19	7	2
Cc1[nH]c2ccccc2c1CC(=O)Nc1ccc(Nc2ccncc2)cc1	-5	.	.	.	.	9
CC(C)(C)c1ccc(C2=CC(c3ccccc3)n3ncnc3N2)cc1 (stereo unspecified)	.	26*	58*	13	9	.
CN(C)c1ccc(O)c2c1CC1CC3C(N(C)C)C(=O)C(C(N)=O)=C(O)[C@@]3(O)C(=O)C1=C2O (stereo partly specified)	1	33*	8	8	11	5
O=C(O)c1ccc(-n2cccc2/C=C2/NC(=O)N(c3cccc(Cl)c3)C2=O)cc1	7	.	9	20	8	-12
CC(=O)N1C(c2ccccc2)CC(=O)OC1c1ccc2c(c1)OCO2 (stereo unspecified)	6	-4	-4	1	-1	-6
C=C[C@]1(C)C=C2CCC3[C@](C)(CCC[C@@]3(C)C(=O)O)C2CC1 (stereo partly specified)	.	9	68*	43*	11	.
CCCCCC(=O)Nc1cc(S(=O)(=O)N2CCCCC2)ccc1N1CCCCC1	8	.	2	0	4	-9
O=C(Cc1ccc(Cl)cc1)NNC(=S)NC(=O)c1cccs1	-4	11	20	12	0	-8
COc1ccc(NC(=O)CSc2ccc3c4c(cccc24)C(=O)c2ccccc2-3)cc1	9	2	2	3	0	7
CN1CCN(C(=O)CSc2nnc(COc3ccc(Cl)cc3)o2)CC1	-1	-4	4	-4	1	-7
C=CCN=C1NC(c2cccc(Cl)c2)C(C(=O)OC)=C(C)N1C (stereo unspecified)	-6	.	.	.	.	-10
